In ChEMBL document CHEMBL5058577, “EUbOPEN Chemogenomics Library 2 (Multiplex)” (2022):

Tested on: U2OS
Test: Multiplex assay against U2OS
Type: toxicity, cell-based
Details: human
Procedure, shortened: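 Live cells carried four stains from seeding: Hoechst33342, BioTracker Green Microtubule Cytoskeleton Dye, MitoTracker Red and Annexin V Alexa Fluor 680. They were imaged on a CQ1 microscope at 37°C and 5% CO2 after compound addition. Using CellPathfinder machine-learning gating, cells were split into Hoechst high-intensity objects or normal cells, normal cells into healthy, pyknosed or fragmented nuclei, and pyknosed cells into mitotic or apoptotic; tubulin, mitochondrial-mass and membrane-permeability phenotypes are per cents of healthy-nucleus cells.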

[1] = 12 h, 1 µM, compound concentration 1 uM, replicate 1
[2] = 12 h, 1 µM, compound concentration 1 uM, replicate 2
[3] = 12 h, 10 µM, compound concentration 10 uM, replicate 1
[4] = 12 h, 10 µM, compound concentration 10 uM, replicate 2
[5] = 24 h, 1 µM, compound concentration 1 uM, replicate 1
[6] = 24 h, 1 µM, compound concentration 1 uM, replicate 2
[7] = 24 h, 10 µM, compound concentration 10 uM, replicate 1
[8] = 24 h, 10 µM, compound concentration 10 uM, replicate 2
[9] = 48 h, 1 µM, compound concentration 1 uM, replicate 1
[10] = 48 h, 1 µM, compound concentration 1 uM, replicate 2
[11] = 48 h, 10 µM, compound concentration 10 uM, replicate 1
[12] = 48 h, 10 µM, compound concentration 10 uM, replicate 2

SMILES: CC(C)C[C@H](CO)Nc1nc(S[C@@H](C)c2ccccc2)nc2nc(N)sc12 [AZD-8797]
- Population Apoptotic (%) [1]: 83%
- Population Fragmented Nuclei (%) [1]: 20%
- Population Healthy Nuclei (%) [1]: 65%
- Population Hoechst High Intensity Objects (%) [1]: 3%
- Population Membrane Permeable-Phenotype (%) [1]: 5%
- Population Mitochondria Different-Phenotype (%) [1]: 1%
- Population Mitotic Cells (%) [1]: 16%
- Population Normal (%) [1]: 96%
- Population Pyknosed Nuclei (%) [1]: 14%
- Population Tubulin-Different-Phenotype (%) [1]: 2%
- Total Cell Count [1]: 177
- Population Apoptotic (%) [2]: 100%
- Population Fragmented Nuclei (%) [2]: 12%
- Population Healthy Nuclei (%) [2]: 82%
- Population Hoechst High Intensity Objects (%) [2]: 0%
- Population Mitochondria Different-Phenotype (%) [2]: 5%
- Population Mitotic Cells (%) [2]: 0%
- Population Normal (%) [2]: 100%
- Population Pyknosed Nuclei (%) [2]: 5%
- Population Tubulin-Different-Phenotype (%) [2]: 3%
- Total Cell Count [2]: 95
- Population Apoptotic (%) [3]: 63%
- Population Fragmented Nuclei (%) [3]: 21%
- Population Healthy Nuclei (%) [3]: 56%
- Population Hoechst High Intensity Objects (%) [3]: 4%
- Population Membrane Permeable-Phenotype (%) [3]: 30%
- Population Mitochondria Different-Phenotype (%) [3]: 12%
- Population Mitotic Cells (%) [3]: 36%
- Population Normal (%) [3]: 95%
- Population Pyknosed Nuclei (%) [3]: 22%
- Population Tubulin-Different-Phenotype (%) [3]: 20%
- Total Cell Count [3]: 222
- Population Apoptotic (%) [4]: 78%
- Population Fragmented Nuclei (%) [4]: 9%
- Population Healthy Nuclei (%) [4]: 79%
- Population Hoechst High Intensity Objects (%) [4]: 2%
- Population Membrane Permeable-Phenotype (%) [4]: 10%
- Population Mitochondria Different-Phenotype (%) [4]: 16%
- Population Mitotic Cells (%) [4]: 21%
- Population Normal (%) [4]: 97%
- Population Pyknosed Nuclei (%) [4]: 10%
- Population Tubulin-Different-Phenotype (%) [4]: 6%
- Total Cell Count [4]: 135
- Population Apoptotic (%) [5]: 81%
- Population Fragmented Nuclei (%) [5]: 20%
- Population Healthy Nuclei (%) [5]: 68%
- Population Hoechst High Intensity Objects (%) [5]: 1%
- Population Membrane Permeable-Phenotype (%) [5]: 2%
- Population Mitochondria Different-Phenotype (%) [5]: 0%
- Population Mitotic Cells (%) [5]: 18%
- Population Normal (%) [5]: 98%
- Population Pyknosed Nuclei (%) [5]: 10%
- Population Tubulin-Different-Phenotype (%) [5]: 2%
- Total Cell Count [5]: 219
- Population Apoptotic (%) [6]: 83%
- Population Fragmented Nuclei (%) [6]: 17%
- Population Healthy Nuclei (%) [6]: 77%
- Population Hoechst High Intensity Objects (%) [6]: 0%
- Population Membrane Permeable-Phenotype (%) [6]: 4%
- Population Mitochondria Different-Phenotype (%) [6]: 2%
- Population Mitotic Cells (%) [6]: 16%
- Population Normal (%) [6]: 100%
- Population Pyknosed Nuclei (%) [6]: 4%
- Population Tubulin-Different-Phenotype (%) [6]: 3%
- Total Cell Count [6]: 121
- Population Apoptotic (%) [7]: 76%
- Population Fragmented Nuclei (%) [7]: 20%
- Population Healthy Nuclei (%) [7]: 58%
- Population Hoechst High Intensity Objects (%) [7]: 3%
- Population Membrane Permeable-Phenotype (%) [7]: 22%
- Population Mitochondria Different-Phenotype (%) [7]: 12%
- Population Mitotic Cells (%) [7]: 24%
- Population Normal (%) [7]: 96%
- Population Pyknosed Nuclei (%) [7]: 21%
- Population Tubulin-Different-Phenotype (%) [7]: 13%
- Total Cell Count [7]: 245
- Population Apoptotic (%) [8]: 100%
- Population Fragmented Nuclei (%) [8]: 7%
- Population Healthy Nuclei (%) [8]: 86%
- Population Hoechst High Intensity Objects (%) [8]: 1%
- Population Membrane Permeable-Phenotype (%) [8]: 9%
- Population Mitotic Cells (%) [8]: 0%
- Population Normal (%) [8]: 98%
- Population Pyknosed Nuclei (%) [8]: 6%
- Population Tubulin-Different-Phenotype (%) [8]: 6%
- Total Cell Count [8]: 156
- Population Apoptotic (%) [9]: 94%
- Population Fragmented Nuclei (%) [9]: 18%
- Population Healthy Nuclei (%) [9]: 69%
- Population Hoechst High Intensity Objects (%) [9]: 2%
- Population Membrane Permeable-Phenotype (%) [9]: 6%
- Population Mitochondria Different-Phenotype (%) [9]: 0%
- Population Mitotic Cells (%) [9]: 5%
- Population Normal (%) [9]: 97%
- Population Pyknosed Nuclei (%) [9]: 11%
- Population Tubulin-Different-Phenotype (%) [9]: 2%
- Total Cell Count [9]: 352
- Population Apoptotic (%) [10]: 100%
- Population Fragmented Nuclei (%) [10]: 15%
- Population Healthy Nuclei (%) [10]: 77%
- Population Membrane Permeable-Phenotype (%) [10]: 2%
- Population Mitochondria Different-Phenotype (%) [10]: 2%
- Population Mitotic Cells (%) [10]: 0%
- Population Pyknosed Nuclei (%) [10]: 6%
- Total Cell Count [10]: 181
- Population Apoptotic (%) [11]: 90%
- Population Fragmented Nuclei (%) [11]: 26%
- Population Healthy Nuclei (%) [11]: 54%
- Population Hoechst High Intensity Objects (%) [11]: 4%
- Population Membrane Permeable-Phenotype (%) [11]: 20%
- Population Mitochondria Different-Phenotype (%) [11]: 10%
- Population Mitotic Cells (%) [11]: 9%
- Population Normal (%) [11]: 95%
- Population Pyknosed Nuclei (%) [11]: 19%
- Population Tubulin-Different-Phenotype (%) [11]: 14%
- Total Cell Count [11]: 296
- Population Apoptotic (%) [12]: 96%
- Population Fragmented Nuclei (%) [12]: 12%
- Population Healthy Nuclei (%) [12]: 74%
- Population Hoechst High Intensity Objects (%) [12]: 3%
- Population Membrane Permeable-Phenotype (%) [12]: 11%
- Population Mitochondria Different-Phenotype (%) [12]: 5%
- Population Mitotic Cells (%) [12]: 3%
- Population Normal (%) [12]: 96%
- Population Pyknosed Nuclei (%) [12]: 12%
- Population Tubulin-Different-Phenotype (%) [12]: 4%
- Total Cell Count [12]: 218

SMILES: COc1cc(OC2CCN(C(C)=O)CC2)ccc1C(=O)N1CCC(N2C(=O)OCc3ccccc32)CC1
- Population Apoptotic (%) [1]: 50%
- Population Fragmented Nuclei (%) [1]: 22%
- Population Healthy Nuclei (%) [1]: 67%
- Population Hoechst High Intensity Objects (%) [1]: 0%
- Population Membrane Permeable-Phenotype (%) [1]: 5%
- Population Mitochondria Different-Phenotype (%) [1]: 3%
- Population Mitotic Cells (%) [1]: 50%
- Population Normal (%) [1]: 99%
- Population Pyknosed Nuclei (%) [1]: 9%
- Population Tubulin-Different-Phenotype (%) [1]: 3%
- Total Cell Count [1]: 233
- Population Apoptotic (%) [2]: 66%
- Population Fragmented Nuclei (%) [2]: 20%
- Population Healthy Nuclei (%) [2]: 69%
- Population Membrane Permeable-Phenotype (%) [2]: 11%
- Population Mitochondria Different-Phenotype (%) [2]: 7%
- Population Mitotic Cells (%) [2]: 33%
- Population Tubulin-Different-Phenotype (%) [2]: 8%
- Total Cell Count [2]: 130
- Population Apoptotic (%) [3]: 72%
- Population Fragmented Nuclei (%) [3]: 23%
- Population Healthy Nuclei (%) [3]: 62%
- Population Hoechst High Intensity Objects (%) [3]: 6%
- Population Membrane Permeable-Phenotype (%) [3]: 18%
- Population Mitochondria Different-Phenotype (%) [3]: 6%
- Population Mitotic Cells (%) [3]: 27%
- Population Normal (%) [3]: 93%
- Population Pyknosed Nuclei (%) [3]: 13%
- Population Tubulin-Different-Phenotype (%) [3]: 12%
- Total Cell Count [3]: 228
- Population Apoptotic (%) [4]: 87%
- Population Fragmented Nuclei (%) [4]: 13%
- Population Healthy Nuclei (%) [4]: 77%
- Population Hoechst High Intensity Objects (%) [4]: 1%
- Population Membrane Permeable-Phenotype (%) [4]: 21%
- Population Mitochondria Different-Phenotype (%) [4]: 10%
- Population Mitotic Cells (%) [4]: 12%
- Population Normal (%) [4]: 98%
- Population Pyknosed Nuclei (%) [4]: 9%
- Population Tubulin-Different-Phenotype (%) [4]: 13%
- Total Cell Count [4]: 85
- Population Apoptotic (%) [5]: 82%
- Population Fragmented Nuclei (%) [5]: 20%
- Population Healthy Nuclei (%) [5]: 71%
- Population Hoechst High Intensity Objects (%) [5]: 1%
- Population Membrane Permeable-Phenotype (%) [5]: 3%
- Population Mitochondria Different-Phenotype (%) [5]: 2%
- Population Mitotic Cells (%) [5]: 17%
- Population Normal (%) [5]: 98%
- Population Pyknosed Nuclei (%) [5]: 8%
- Population Tubulin-Different-Phenotype (%) [5]: 2%
- Total Cell Count [5]: 288
- Population Apoptotic (%) [6]: 76%
- Population Fragmented Nuclei (%) [6]: 22%
- Population Healthy Nuclei (%) [6]: 68%
- Population Membrane Permeable-Phenotype (%) [6]: 7%
- Population Mitochondria Different-Phenotype (%) [6]: 5%
- Population Mitotic Cells (%) [6]: 23%
- Population Tubulin-Different-Phenotype (%) [6]: 3%
- Total Cell Count [6]: 163
- Population Apoptotic (%) [7]: 81%
- Population Fragmented Nuclei (%) [7]: 21%
- Population Healthy Nuclei (%) [7]: 60%
- Population Hoechst High Intensity Objects (%) [7]: 5%
- Population Membrane Permeable-Phenotype (%) [7]: 9%
- Population Mitochondria Different-Phenotype (%) [7]: 9%
- Population Mitotic Cells (%) [7]: 18%
- Population Normal (%) [7]: 94%
- Population Pyknosed Nuclei (%) [7]: 18%
- Population Tubulin-Different-Phenotype (%) [7]: 4%
- Total Cell Count [7]: 250
- Population Apoptotic (%) [8]: 71%
- Population Fragmented Nuclei (%) [8]: 12%
- Population Healthy Nuclei (%) [8]: 80%
- Population Hoechst High Intensity Objects (%) [8]: 2%
- Population Membrane Permeable-Phenotype (%) [8]: 10%
- Population Mitochondria Different-Phenotype (%) [8]: 3%
- Population Mitotic Cells (%) [8]: 28%
- Population Normal (%) [8]: 97%
- Population Pyknosed Nuclei (%) [8]: 7%
- Population Tubulin-Different-Phenotype (%) [8]: 6%
- Total Cell Count [8]: 99
- Population Apoptotic (%) [9]: 80%
- Population Fragmented Nuclei (%) [9]: 17%
- Population Healthy Nuclei (%) [9]: 77%
- Population Hoechst High Intensity Objects (%) [9]: 3%
- Population Membrane Permeable-Phenotype (%) [9]: 3%
- Population Mitochondria Different-Phenotype (%) [9]: 1%
- Population Mitotic Cells (%) [9]: 19%
- Population Normal (%) [9]: 96%
- Population Pyknosed Nuclei (%) [9]: 5%
- Population Tubulin-Different-Phenotype (%) [9]: 2%
- Total Cell Count [9]: 388
- Population Apoptotic (%) [10]: 65%
- Population Fragmented Nuclei (%) [10]: 23%
- Population Healthy Nuclei (%) [10]: 66%
- Population Membrane Permeable-Phenotype (%) [10]: 10%
- Population Mitochondria Different-Phenotype (%) [10]: 5%
- Population Mitotic Cells (%) [10]: 35%
- Population Pyknosed Nuclei (%) [10]: 9%
- Population Tubulin-Different-Phenotype (%) [10]: 4%
- Total Cell Count [10]: 213
- Population Apoptotic (%) [11]: 81%
- Population Fragmented Nuclei (%) [11]: 19%
- Population Healthy Nuclei (%) [11]: 66%
- Population Hoechst High Intensity Objects (%) [11]: 5%
- Population Membrane Permeable-Phenotype (%) [11]: 5%
- Population Mitochondria Different-Phenotype (%) [11]: 4%
- Population Mitotic Cells (%) [11]: 18%
- Population Normal (%) [11]: 95%
- Population Pyknosed Nuclei (%) [11]: 14%
- Population Tubulin-Different-Phenotype (%) [11]: 3%
- Total Cell Count [11]: 320
- Population Apoptotic (%) [12]: 100%
- Population Fragmented Nuclei (%) [12]: 17%
- Population Healthy Nuclei (%) [12]: 78%
- Population Hoechst High Intensity Objects (%) [12]: 1%
- Population Membrane Permeable-Phenotype (%) [12]: 14%
- Population Mitochondria Different-Phenotype (%) [12]: 6%
- Population Mitotic Cells (%) [12]: 0%
- Population Normal (%) [12]: 98%
- Population Pyknosed Nuclei (%) [12]: 3%
- Population Tubulin-Different-Phenotype (%) [12]: 8%
- Total Cell Count [12]: 130
